# Jurkat viability: cytotoxic compounds reducing Jurkat cell viability; Jurkat E6.1 viability, ATP luminescence, 48 h; inhibition, % at 4 µM; actives 1.2% (n = 56,000); AID 463;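 active means inhibition above the mean inhibition of all tested compounds plus 3 SD, cut at about 28% in these data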
# Lung fibro prol: blocks proliferation of human lung fibroblasts; actives 1.1% (n = 85,000); viability, % at 10 µM; LL 47 human lung fibroblast viability, ATP luminescence; active compounds read low;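 active means viability at or below 50% in the single dose screen; inactive means viability above 50%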;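 further: compound exposure lasted 72 h before the ATP readout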
#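 Assay system: human lung fibroblast line LL 47, low passage. Input: 1,150 fibroblasts seeded per well. Times: overnight cell rest, 72 h compound treatment at 37 °C. Evaluation: % viability of median cell-only signal. Technique: luminescent ATP detection, CellTiter-Glo. Control set: cell-only wells, no compound.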
# HUVEC prolif 384: inhibitors of human endothelial cell proliferation; viability, % at 10 µM (by protocol); AID 648; HUVEC proliferation, CellTiter-Glo luminescence, 72 h; active compounds read low; actives 1.1% (n = 86,000);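 active means viability at or below 30%; inactive means viability above 30%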
# H69AR inhibit: growth inhibitors of human H69AR lung tumor cells; viability, % at 10 µM; actives 6% (n = 85,000); H69AR lung tumor viability, ATP luminescence, 72 h; active compounds read low;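 active means viability at or below 40%; inactive means viability above 40%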;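 further: multidrug resistant small cell line overexpressing MRP-1 efflux transporter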
# Ecoli tolC: growth inhibitors of E. coli BW25113 tolC mutant. OD615. AID 573. growth inhibition, % at 10 µM (by protocol). actives 2.2% (n = 65,000);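 active means growth inhibition at or above a cutoff equal to the mean over every tested compound plus 3 SD, cut at about 60% in these data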;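 further: growth measured after 20 h incubation at 37 °C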
#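 Test system – E. coli BW25113 ΔtolC::kan, tolC deletion mutant strain · Detection – OD at 615 nm · Buffer or medium – LB with kanamycin 50 µg/mL · Times – 20 h compound exposure of bacteria at 37 °C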
# E coli WT exp: E. coli BW25113 growth inhibition, expanded screen; OD600 absorbance; growth inhibition, % at 100 µM; actives 0.15% (n = 98,000);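 active means growth inhibition above about 50% at one test dose, limit read from the data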;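 further: growth measured after 20 h incubation at 37 °C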
# Numbers stand for hits; - = inactive; . = not tested or not shown. Rows were chosen to be rich in hits. Some 6.4% of all compounds tested hit in one or more screens of this group.
SMILES,Jurkat viability,Lung fibro prol,HUVEC prolif 384,H69AR inhibit,Ecoli tolC,E coli WT exp
O=C(Nc1nc2ccccc2[nH]1)c1ccccc1,.,-,-,31.9,.,-
Nc1cc(=O)[nH]c(SCC(=O)Nc2ccc(S(=O)(=O)N3CCOCC3)cc2)n1,.,-,-,-,.,-
COc1cccc(-n2c(SCC(=O)NCc3ccco3)nnc2-c2c[nH]c3ccccc23)c1,.,-,-,-,.,-
CCOC(=O)N/N=C/c1ccc(F)cc1,.,.,.,.,.,-
O=C(CN1CCN(c2nc(-c3ccccc3)cs2)CC1)NNC(=O)c1ccc(Br)cc1,.,.,.,.,.,-
CCCCCCC(=O)N1CCN(c2cc3c(cc2F)c(=O)c(C(=O)O)cn3CC)CC1,.,-,-,27.0,-,.
CCCCCCCCCC(=O)N/N=C/c1ccc(C)s1,.,.,.,.,.,-
Cc1cc(N2CCCCC2)nc(NCc2ccccc2)n1,.,-,-,16,.,-
COc1ccc(/C=N/n2cc(-c3ccccc3)nc2N)cc1,-,-,-,18.2,-,-
CCOC(=O)c1sc2nc(N3CCCC3)c3c(c2c1N)CC(C)(C)OC3,-,.,.,.,-,-
O=C(Nc1ccc(N2CCOCC2)c(Cl)c1)c1ccc(Br)o1,-,-,-,20,-,-
COc1ccc2c(c1)c(CCN1C(=O)c3ccccc3C1=O)cn2C(=O)c1ccco1,-,-,26,-,-,-
Cc1onc(-c2ccccc2)c1C(=O)Nc1ccccc1N1CCOCC1,-,-,-,31.4,-,-
Cc1cc(Nc2ncc(Cl)cc2Cl)n[nH]1,-,-,-,-,-,-
COc1ccc(Nc2nc(N3CCCCC3)nc(N3CCCCC3)n2)c(OC)c1,-,-,-,-,-,.
Oc1ccc(Nc2nc(NCC3CCCO3)c3ccccc3n2)cc1 (centres undefined),-,-,-,37,-,-
On1onc2c3cc(-c4ccccc4)nc3ccc21,98.4,22.6,-,6.0,98.0,-
CCOC(=O)C(C)Sc1nc2c(cnn2-c2ccc(C)cc2)c(=O)[nH]1 (centres undefined),49.8,-,-,19.5,-,.
CCc1[nH]nc2c1C(c1ccsc1)C(C#N)=C(N)O2 (centres undefined),.,-,-,-,.,.
CC(=O)c1oc2ccccc2c1NC(=O)CCCN1C(=O)c2ccccc2C1=O,.,-,-,-,.,-
CCSc1ccc(NC(=O)c2cccnc2)cc1,.,-,-,33.1,.,-
CCC(C)(C)n1nnnc1C(c1ccc(C)cc1)N1CCCC1 (centres undefined),-,-,-,-,-,-
CC(C)c1ccc(-c2nc(N3CCCC3)nc3n[nH]c(N)c23)cc1,.,-,-,11.2,-,-
CCCOc1ccc(C2C(C(=O)c3ccc(C)o3)=C(O)C(=O)N2Cc2cccnc2)cc1 (centres undefined),-,.,.,.,67,.
Cc1cccc(OCCCCc2c(C)n[nH]c2C)c1C,-,-,-,-,100.0,-
SMILES,Jurkat viability,Lung fibro prol,HUVEC prolif 384,H69AR inhibit,Ecoli tolC,E coli WT exp
Nc1nc(OCC(F)(F)F)cc(Oc2ccccc2F)n1,-,.,-,36,-,-
COc1cc(CNc2ccc(C)c(C)c2)cc(OC)c1OC,88,.,-,19,-,-
Cn1c2ccccc2c2ncn(Cc3ccco3)c(=O)c21,-,-,-,-,-,-
Cc1ccc(/C=N/n2cnnc2)s1,.,-,-,-,.,-
CN(C)c1ccc(CN2CCCCCC2)cc1,-,-,-,-,-,-
O=C(Nc1nc(-c2ccccc2)cs1)c1cccc(S(=O)(=O)N2CCN(Cc3ccccc3)CC2)c1,.,-,-,-,.,-
NS(=O)(=O)c1ccc(CCNC(=O)CSc2ccccc2)cc1,.,.,.,.,.,-
O=C(CSc1nnc(Cc2cccs2)n1Cc1ccco1)Nc1cc(Cl)cc(Cl)c1,-,-,-,-,91,-
Cc1ccc(S(=O)(=O)NCCSc2nnnn2-c2cc(C)ccc2C)cc1,-,-,-,-,68,-
CC(C)C(=O)NC(Nc1cccc2cccnc12)C(Cl)(Cl)Cl (centres undefined),.,.,.,.,.,-
Cc1cccn2c(=O)c(C=Nc3ccc(Cl)cc3)c(NCCO)nc12,-,-,-,-,-,-
CN(C)c1ccc(/C=C(\C#N)C(=O)Nc2nc3c(s2)CCN(Cc2ccccc2)C3)cc1,.,-,24,2.4,.,-
CCOCCCNC(=O)c1cc2c(=O)n3cccc(C)c3nc2n1C,-,-,-,33.6,-,.
CCc1ccc2oc(=O)cc(CN3CCN(CCO)CC3)c2c1,-,-,-,-,-,-
CCOc1ccc(-c2nnc3sc(-c4c(OC)cccc4OC)nn23)cc1,.,-,-,34.7,-,.
COc1ccccc1NC(=O)CN1CCN(CC(=O)Nc2ccc3c(c2)OCO3)CC1,-,-,-,9.8,-,-
COC(=O)c1ccc(NC(=O)CN2C(=O)CCC2=O)cc1,-,-,-,-,-,-
Cc1ccc(C)c(Cn2c(CN(C)Cc3ccccc3)nc3c2c(=O)n(C)c(=O)n3C)c1,-,-,-,-,81,-
O=C(CN1C(=O)NC2(CCCCCC2)C1=O)Nc1ccc(S(=O)(=O)N2CCOCC2)cc1,.,-,-,-,.,-
Cc1ccc(C)c2[nH]c(=O)c(CN(CCN3CCCC3)C(=O)Nc3cccc(Cl)c3)cc12,50.7,27.9,20.5,0.6,-,-
CCc1nc(N2CCN(C(=O)c3ccco3)CC2)c2oc3ccccc3c2n1,-,-,-,22,-,-
CS(=O)(=O)N(CC(=O)Nc1ccccc1C(=O)NCc1ccco1)c1ccc2c(c1)OCCO2,.,-,-,26.3,.,-
Cc1cccc(Cn2nnc3c2C(=O)c2ccccc2C3=O)c1,.,-,3.4,13.5,.,.
Cc1cc2cc(CNC(=O)c3cc4ccccc4o3)ccc2n1C,-,.,.,.,-,-
COc1ccc(OC)c(C2=NOC(C(=O)N3CCN(c4ccccc4)CC3)C2)c1 (centres undefined),.,-,-,-,.,-
SMILES,Jurkat viability,Lung fibro prol,HUVEC prolif 384,H69AR inhibit,Ecoli tolC,E coli WT exp
Cc1cc(C)cc(NC(=O)c2ccc(Cn3nc(C)c(Cl)c3C)o2)c1,.,-,-,-,.,.
O=C1c2sc3nc4ccccc4n3c2C(=O)N1c1ccccc1Cl,-,-,-,2.9,-,-
Cc1cc(NC(=O)CSc2nc3c(c(=O)n2-c2ccc(Cl)cc2)SCC3)no1,.,-,-,-,-,.
CCCCCOc1ccc(NC(=O)C(=O)NCCCn2ccnc2)cc1,.,.,.,.,.,-
COc1ccc(S(=O)(=O)N2CCN(CC(=O)Nc3cc(OC)cc(OC)c3)CC2)cc1,-,-,-,4.9,-,-
Cc1ccc(C)n1NC(=O)c1ccc(Cl)cc1Cl,-,-,-,-,-,-
Cc1ccc(N/N=C/c2c(O)cc(C)oc2=O)cc1,.,.,.,.,.,-
Cc1nc2c(C(=O)NCCc3ccccc3)c[nH]n2c(=O)c1Cl,.,-,-,-,-,-
N#Cc1cn(CCOc2ccccc2F)c2ccccc12,-,-,-,-,74.1,-
